Compound activity: PubChem, several laboratories
A selection: hits, their analogues and other compounds. The true share with any hit is near 2.8%.
NPY-Y2 antag = NPY-Y2 (human) receptor antagonism. 140,000 tested, 0.99% active. P49146. inhibition, % at 2.7 µM. NPY-Y2 expressing cells, antagonist mode;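 also: 0% = vehicle with agonist challenge and 100% = reference antagonist with challenge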
NPY Y1 blocker = antagonists of human neuropeptide Y receptor Y1 | P25929 | HEK293-CNG Y1 cells, membrane potential fluorescence; NPY at EC95, then isoproterenol | inhibition, % at 3.6 µM | 200,000 tested, 1% active;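 active = inhibition above the campaign mean inhibition of all tested compounds plus 3 SD, cut at about 20% in these data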;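 also: 0% = DMSO wells given NPY plus isoproterenol and 100% = isoproterenol alone without NPY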
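Material: HEK293 Y1/CNG channel cell line; also added: NPY (25 nM), isoproterenol (1 µM), Ro 20-1724 (25 µM); doses: one concentration, 3.6 µM, in 0.4% DMSO; schedule: compound incubation 1 h at room temperature, readout 45 min post-stimulation; technique: membrane potential fluorescence; measure: fluorescence ratio normalized to % inhibition between controls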
NPY-Y2 PAM-ag = potentiates or activates human NPY-Y2 receptor. P49146. cells expressing NPY-Y2, potentiator/agonist read-out. activation, % at 3.6 µM. 220,000 tested, 0.45% active; in the data active = activation above about 27%;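 also: cells stimulated with NPY near EC25 plus isoproterenol at EC100; 0% = vehicle plus submaximal agonist and 100% = vehicle plus saturating agonist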
Measles CPE = protection of cells from measles virus. Measles virus-infected cells, CPE protection, absorbance. protection (pct of control), % at 4 µM. 140,000 tested, 1.5% active; in the data active = protection mostly above about 24%, no sharp cut-off; inactive = mostly below about 26%
NPY-Y1 PAM-ag = human NPY-Y1 potentiation or agonism, primary screen; P25929; NPY-Y1 expressing cells, potentiator/agonist activation; activation, % at 3.6 µM; 220,000 tested, 0.37% active; in the data active = activation above about 33%, passing the limit was not always enough;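 also: cells stimulated with NPY at EC10 then isoproterenol at EC100; 0% = low agonist plus stimulus and 100% = saturating agonist plus stimulus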
MDM2 E3 inh = blocks human Mdm2 ubiquitin ligase activity | AID 1230 | cell-based MDM2 ubiquitination luciferase reporter, 2 h; 0 = plate control, 100 = twice control, blank-subtracted | Q00987 | signal enhancement, % at 5 µM | 210,000 tested, 0.11% active;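 active = signal enhancement of 30% or more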;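 also: luminescence tracks abundance of the self-degrading MDM2-luciferase fusion protein; higher signal means inhibition of MDM2 E3 ligase activity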
Target sequence (Q00987 whole entry, looked up, the tested form may be a part): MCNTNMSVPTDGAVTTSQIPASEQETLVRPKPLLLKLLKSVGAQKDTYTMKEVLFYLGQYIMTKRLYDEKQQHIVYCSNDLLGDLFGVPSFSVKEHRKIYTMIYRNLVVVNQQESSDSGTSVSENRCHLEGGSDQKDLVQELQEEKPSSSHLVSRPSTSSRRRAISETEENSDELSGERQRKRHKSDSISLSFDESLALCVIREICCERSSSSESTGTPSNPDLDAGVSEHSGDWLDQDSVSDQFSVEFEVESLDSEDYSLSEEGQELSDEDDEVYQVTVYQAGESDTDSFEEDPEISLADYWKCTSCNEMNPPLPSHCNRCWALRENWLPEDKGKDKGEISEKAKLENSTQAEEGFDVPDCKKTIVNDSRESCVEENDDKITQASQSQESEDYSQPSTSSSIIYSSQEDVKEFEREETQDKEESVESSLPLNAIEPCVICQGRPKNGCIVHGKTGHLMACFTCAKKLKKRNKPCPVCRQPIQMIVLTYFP
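Assay system: stable mammalian line carrying autodegrading MDM2–luciferase fusion reporter; Input: 2000 cells in each well; Compound dosing: single-point 5 µM; Schedule: 2 h compound exposure at 37 °C; Signal: SteadyLite luciferase luminescence after 15 min room-temperature reagent incubation; Evaluation: % luminescence enhancement versus blank-corrected plate control mean; Benchmarks: plate controls and plate blanks.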
NPY1 antag conf = human NPY-Y1 antagonism, confirmation | shares compounds with NPY Y1 blocker | HEK293-CNG NPY-Y1, membrane potential fluorescence, cAMP; NPY challenge against isoproterenol-raised cAMP | inhibition, % at 3.6 µM | 1,200 tested, 21% active; in the data active = inhibition above about 20%;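 also: 0% = vehicle with agonist plus stimulus and 100% = stimulus alone without agonist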
NPY2 antag ctr = human NPY-Y2 antagonism in NPY-Y1 counter-screen. HEK293 NPY-Y2 CNG membrane potential fluorescence; cells given NPY, then isoproterenol. 1,200 tested, 28% active. shares compounds with NPY Y1 blocker. inhibition, % at 3.6 µM. AID 1255;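 also: 0% = DMSO with agonist challenge and 100% = reference antagonist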
Numbers without * were called inactive; . = no result given. Rule as the data show it, unless noted: active = inhibition above about 17%; inactive = the rest.

SMILES	NPY-Y2 antag	NPY Y1 blocker	NPY-Y2 PAM-ag	Measles CPE	NPY-Y1 PAM-ag	MDM2 E3 inh	NPY1 antag conf	NPY2 antag ctr
O=C(O)C1C2CCC(O2)C1C(=O)NCc1ccc(Cl)cc1 (stereo unspecified)	-1	-1	12	20	-16	0	.	.
Cc1ccc(Cl)cc1NC(=S)N(CCCN1CCN(C)CC1)Cc1ccco1	.	1	-5	.	-18	-5	.	.
COc1ccc(C2CC(C)(c3ccc(OC)cc3OC)Nc3ccccc3N2)c(OC)c1 (stereo unspecified)	.	9	-4	.	-1	-17	.	.
CCc1cccc(CC)c1NC(=O)CN1CC(C)SC1=NC1CCCCC1 (stereo unspecified)	13	34*	6	7	4	-3	34*	17*
COc1ccc(CCNC(=O)c2ccncc2)cc1OC	3	4	12	7	-7	-13	.	.
CCC(Oc1ccc2ccccc2c1)C(=O)O (stereo unspecified)	12	21*	-31	0	-1	.	7	7
COc1cc(Cn2c(-c3nonc3N)nc3ccccc32)ccc1C	14	30*	-35	2	-60	-4	15	24*
CCOC(=O)c1sc(NC(NC(=O)c2ccco2)(C(=O)OC)C(F)(F)F)nc1C (stereo unspecified)	5	32*	-13	15	2	-9	8	13
Cc1cc(C)c(C#N)c(SCc2[nH]nc3c2C(c2ccc(F)cc2)C(C#N)=C(N)O3)n1 (stereo unspecified)	11	42*	-15	6	-41	2	57*	41*
Cc1nc(Nc2ccc(O)cc2)c2c3c(sc2n1)CCCC3	.	.	4	.	11	-16	.	.
O=C(COC(=O)CCc1ccccc1)Nc1ncc(Cl)cc1Cl	3	3	-8	10	1	-30	.	.
N#CC(C#N)C(c1ccsc1)c1c(-c2ccccc2)[nH][nH]c1=O (stereo unspecified)	10	24*	8	3	-17	-19	34*	34*
CCCC(c1nnnn1Cc1ccco1)N1CCN(C2CCCC2)CC1 (stereo unspecified)	14	22*	-11	14	-15	2	9	7
O=c1c2ccccc2nc(-c2ccc(Br)cc2)n1Cc1ccccc1	5	24*	-33	21	-86	-5	21*	32*
CC1=CCC2C(=O)N(c3ccc(OC(=O)c4ccco4)cc3)C(=O)C2C1 (stereo unspecified)	.	-3	2	.	-6	2	.	.
O=C(COc1ccccc1-c1ccccc1)NNC(=O)NC1CCCCC1	.	-3	-2	.	-20	.	.	.
N#C/C(=C\c1ccc(F)cc1F)S(=O)(=O)c1ccccn1	.	.	-15	.	12	-16	.	.
CCCCCCCC[n+]1cccc2c3ccccc3ccc21	.	51*	-6	.	-18	-57	43*	26*
Nc1nc(N2CCN(C/C=C/c3ccccc3)CC2)nc2ccccc12	9	22*	11	11	-22	-10	15	3
CN(C)S(=O)(=O)Oc1cccc(C(=O)Nc2ccc([N+](=O)[O-])cc2)c1	.	-9	17	.	11	-27	.	.
CC(NC(=S)Nc1c(Br)cccc1OC(F)F)C(C)(C)C (stereo unspecified)	0	-2	-11	5	9	7	.	.
Cc1ccc(OCC(=O)NNC(=O)C2CCCO2)c(C)c1 (stereo unspecified)	.	6	6	.	-8	.	.	.
Fc1ccc(-c2nn3c(C4COc5ccccc5O4)nnc3s2)cc1 (stereo unspecified)	4	21*	-11	11	-58	-13	11	11
Cn1c(C(=O)N(Cc2ccccc2)Cc2ccccn2)cc2sccc21	11	-1	12	16	16	-12	.	.
C=C(C)c1cccc(C(C)(C)NC(=O)Nc2ccccc2OCC)c1	10	7	-10	32	-2	-8	.	.
SMILES	NPY-Y2 antag	NPY Y1 blocker	NPY-Y2 PAM-ag	Measles CPE	NPY-Y1 PAM-ag	MDM2 E3 inh	NPY1 antag conf	NPY2 antag ctr
O=C(CCCN1C(=O)c2ccccc2C1=O)NCCN1C(=O)S/C(=C\c2cccs2)C1=O	2	12	1	18	10	-8	.	.
CCOC(=O)Cn1c(=O)oc2cc(S(=O)(=O)NCc3ccccn3)ccc21	1	0	3	3	0	-15	.	.
CCN1/C(=C/C(C)=C/c2sc3ccccc3[n+]2CC)Sc2ccccc21	.	106*	4	.	-12	-51	79*	53*
COC(=O)CSc1nc(-c2ccccc2)nc2ccc(F)cc12	-1	4	2	10	-16	-11	.	.
O=C(Cn1ccc(C(F)(F)F)n1)N=Nc1c(O)[nH]c2ccc(Br)cc12	.	1	0	.	7	-85	.	.
CCCCCCCCCCOC(=O)C[N+](C)(C)C/C=C(/C)Cl	15	23*	-3	8	-1	-13	11	12
CCC(Sc1ncnc2sc(C)c(C)c12)C(=O)OC (stereo unspecified)	6	26*	-19	13	4	-17	9	10
O=[N+]([O-])c1ccc2nc(-c3ccc(Cl)cc3)n(OCc3ccccc3)c2c1	2	3	-3	4	-1	-12	.	.
Cc1ccc(C(=O)CSc2nnc(COc3cccc(C)c3)o2)cc1	13	21*	-24	13	-43	-1	10	10
O=C(c1ccco1)N(CCC(c1ccccc1)c1ccco1)Cc1ccc(F)cc1 (stereo unspecified)	6	25*	-44	37*	-21	-15	13	13
CCC(c1nnnn1C(C)(C)C)N1CCN(c2cc(Cl)ccc2C)CC1 (stereo unspecified)	11	25*	-24	3	-18	-8	14	14
C=C(C)CNC(=S)NN=C1c2ccccc2-c2ccccc21	.	33*	-37	.	-54	-8	36*	69*
COc1ccc(S(=O)(=O)N2CCOCC2)cc1NC(=O)CN1CCCC1	.	4	-24	.	0	-9	.	.
COc1cccc(CN2C[C@]34C=C[C@@H](C[C@@H]3S2(=O)=O)O4)c1	.	.	.	.	.	11	.	.
Cc1ccccc1-c1nnn(CC(=O)NCc2ccc3c(c2)OCO3)n1	14	22*	-10	7	-43	7	8	9
Cc1ccc(C(=O)N(C)c2nnc(-c3ccncc3)s2)cc1	.	3	10	.	-8	-4	.	.
